In the library only some 5.6% were active in any assay of this set; here they are far more common.
aDG glyco up = increases alpha dystroglycan glycosylation; Pro5-aDG cells, alpha-DG glycosylation AlphaScreen (IIH6); 0% Pro5, 100% B10-LARGE cell signal; activation, % at 10 µM; 360,000 tested, 0.22% active; AID 624168;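 active = activation of at least 8% versus controls, or a plate z-score of at least 8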;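 also: Pro5 are CHO cells carrying HIG-tagged alpha-DG that lacks glycosylation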
UPR CHOP act = activators of apoptotic arm of unfolded protein response (CHOP); 330,000 tested, 0.34% active; activation, % at 10 µM; CHO-CHOP luciferase reporter, UPR activation, luminescence; percent of tunicamycin response over DMSO baseline;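 active = at 10 µM dose, activation of 40% or more, normalized to positive control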;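 also: 100% = tunicamycin at 10 µg/mL and 0% = DMSO alone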
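Material: CHO-CHOP cells, stable luciferase reporter of PERK-eIF2a-CHOP signalling; quantity: 500 reporter cells seeded per well; buffer or medium: F12 medium containing 10% fetal bovine serum; compound: one dose, 10 µM in 0.5% DMSO; incubation: 6 h compound treatment, 37 °C; measured by: Steady-Glo luciferase luminescence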
GRIN3A LBD mod = modulators (binders) of human NR3A ligand-binding domain | NR3A LBD differential scanning fluorimetry, Tm shift; 0% = protein alone, 100% = glycine-bound protein | Tm shift relative to glycine control, % at 25 µM | 340,000 tested, 2.5% active | AID 1259313;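 active = melting temperature shift of at least 10% of the positive control shift, at one fixed dose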
MPTP block = permeability transition pore inhibition; isolated mouse mitochondria, Ca2+ swelling absorbance, 30 min; 360,000 tested, 1.4% active; inhibition, % at 10 µM;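 active = inhibition of 50% or more, scaled per plate between neutral and stimulator controls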;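 also: 0% = DMSO wells given calcium and 100% = 1 mM EGTA wells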
CHOP inhibitor = blocks CHOP induction under ER stress; CHO-K1 CHOP-promoter luciferase, tunicamycin-induced, 15-18 h; inhibition, % at 10 µM; AID 2732; 220,000 tested, 3.8% active;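 active = compounds that reduced the stress-induced luciferase reporter signal by more than about 70% of percent inhibition, limit read from the data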;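 also: 0% = tunicamycin plus vehicle and 100% = wells without tunicamycin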
XBP1 UPR activ = adaptive UPR (XBP1) activation; CHO-XBP1 luciferase reporter, IRE1-XBP1 UPR activation, luminescence; percent of tunicamycin response, DMSO as zero; activation, % at 20 µM; 330,000 tested, 0.33% active; AID 463104;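 active = versus positive control, 20 µM dose yields 30% or more activation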;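 also: 100% = tunicamycin at 10 µg/mL and 0% = DMSO only wells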
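Material: CHO cell line with stable XBP1 luciferase reporter; buffer or medium: F12 medium containing 10% fetal bovine serum; compound: single point, 20 µM final compound, 1% DMSO; incubation: 6 h treatment, 37 °C; measured by: glow luminescence from Steady-Glo reagent; evaluation: activation, % of tunicamycin; control set: tunicamycin high, DMSO low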
An asterisk follows results filed as active.

`Cc1ccc(NS(=O)(=O)c2cc(NC(=O)c3ccc4c(c3)NC(=O)CS4)ccc2C)c(C)c1` gave aDG glyco up 1, UPR CHOP act -2, GRIN3A LBD mod 22*, MPTP block 25, CHOP inhibitor 24 and XBP1 UPR activ 2.
`O=Nc1c2cc(-c3ccccc3)[nH]nc-2c2ccccc12` gave aDG glyco up 0, GRIN3A LBD mod 3, MPTP block 6 and CHOP inhibitor 92*.
CCCCCCn1c(=O)[nH]c2nc3cc(N)c(C)cc3nc2c1=O was read as aDG glyco up -1, GRIN3A LBD mod -2, MPTP block 21 and CHOP inhibitor 101*.
For O=C(N/N=C/c1cc2c(cc1[N+](=O)[O-])OCO2)c1ccc2c(c1)OCO2 the results were aDG glyco up 0, UPR CHOP act 5, GRIN3A LBD mod 0, MPTP block 0 and XBP1 UPR activ 9.
For COc1ccc(C2C3C(C)=NN=C3CC(C)(O)C2C(C)=O)cc1 (centres undefined) the results were aDG glyco up 0, UPR CHOP act -2, GRIN3A LBD mod 3, MPTP block 4, CHOP inhibitor 15 and XBP1 UPR activ 1.
N#C/C(=N\Nc1ccc(Cl)cc1)C(=N)N1CCCCC1 was read as aDG glyco up 0, UPR CHOP act 2, GRIN3A LBD mod -1, MPTP block 4, CHOP inhibitor 14 and XBP1 UPR activ -4.
`Cc1ccc(Cn2c(C(CO)Nc3nc(-c4ccc(F)cc4)cs3)nc3ccccc32)cc1` (centres undefined) gave aDG glyco up 0, UPR CHOP act 1, GRIN3A LBD mod 19*, MPTP block 2 and XBP1 UPR activ -2.
`CN(CC(=O)N1CCN(Cc2ccccc2)CC1)C(=O)Cc1cccc2ccccc12` gave aDG glyco up 0, UPR CHOP act 0, GRIN3A LBD mod 1, MPTP block -2 and XBP1 UPR activ -3.
Cc1nc(-c2ccc(NC(=O)c3ccco3)cc2)cs1 was read as aDG glyco up 0, UPR CHOP act -10, GRIN3A LBD mod 4, MPTP block 0 and XBP1 UPR activ -9.
`CC(=O)Nc1ccc(N=Nc2ccc(O)cc2)cc1` gave aDG glyco up 0, UPR CHOP act 5, GRIN3A LBD mod 15*, MPTP block 1, CHOP inhibitor 24 and XBP1 UPR activ 5.
Screening COc1ccccc1OCCNC(=O)Cc1ccc(Cl)c(Cl)c1 returned aDG glyco up 0, UPR CHOP act -1, GRIN3A LBD mod 0, MPTP block -1, CHOP inhibitor 4 and XBP1 UPR activ -1.
Cc1cc(C)c2cc(CN(Cc3nnnn3C3CCCCC3)CC3CCCO3)c(=O)[nH]c2c1 (centres undefined) was read as aDG glyco up 0, UPR CHOP act -1, GRIN3A LBD mod -9, MPTP block 1, CHOP inhibitor 71* and XBP1 UPR activ -2.
Screening CCC(CC)n1[nH]c(=O)cc1N returned aDG glyco up 0, UPR CHOP act 1, GRIN3A LBD mod 14*, MPTP block 2, CHOP inhibitor 4 and XBP1 UPR activ 1.
CC(C)Cn1c(=S)[nH]c2ccccc2c1=O was read as aDG glyco up 0, UPR CHOP act 2, GRIN3A LBD mod -1, MPTP block 0, CHOP inhibitor 35 and XBP1 UPR activ 2.
CN1CCCCCC1=Nc1ccc([N+](=O)[O-])cc1 was read as aDG glyco up 0, UPR CHOP act 0, GRIN3A LBD mod 0, MPTP block 0 and XBP1 UPR activ 4.
Screening CCOC(=O)N1CCN(CC(=O)Nc2nnc(C(F)(F)F)s2)CC1 returned aDG glyco up 0, UPR CHOP act 1, GRIN3A LBD mod -2, MPTP block 0 and XBP1 UPR activ -1.
O=C(CSc1ccc(Cl)cc1)N1CCN(c2ccc([N+](=O)[O-])cc2Cl)CC1 was read as aDG glyco up 1, UPR CHOP act 2, GRIN3A LBD mod -17, MPTP block -3, CHOP inhibitor 78* and XBP1 UPR activ -2.
